Reference: ChEMBL document CHEMBL5252669, “Semisynthetic blasticidin S ester derivatives show enhanced antibiotic activity” (RSC Med Chem, 2023)
In brackets after ≈: the same amount, converted by molar mass. Activity calls are given as the source filed them. The calls are words filed in the database; no cut-off is given here.

What was measured:
[1] = Selectivity index, ratio of CC50 for human MRC5 cells to IC50 for Klebsiella pneumoniae ATCC 29665; type: toxicity; details: read-out: Ratio CC50/IC50
Enterococcus [2] = assay: Antibacterial activity against vancomycin-resistant Enterococcus incubated for 20 hrs by broth microdilution method
Saccharomyces cerevisiae = assay: Antifungal activity against Saccharomyces cerevisiae incubated for 16 hrs by broth microdilution method; type: functional
Acinetobacter baumannii = assay: Antibacterial activity against Acinetobacter baumannii ATCC 17978 incubated for 16 hrs by broth microdilution method; type: functional, organism-based; details: for IC50: ATCC 17978, 16 h; for MIC: ATCC 17978, time 16 hrs
[3] = Selectivity index, ratio of CC50 for human MRC5 cells to IC50 for vancomycin-resistant Enterococcus; type: toxicity; details: read-out: Ratio CC50/IC50
Klebsiella pneumoniae = assay: Antibacterial activity against Klebsiella pneumoniae ATCC 29665 incubated for 16 hrs by broth microdilution method; type: functional, organism-based; details: for IC50: ATCC 29665, 16 h; for MIC: ATCC 29665, time 16 hrs
[4] = Selectivity index, ratio of CC50 for human MRC5 cells to IC50 for Acinetobacter baumannii ATCC 17978; type: toxicity; details: read-out: Ratio CC50/IC50
Enterococcus faecalis [5] = assay: Antibacterial activity against Enterococcus faecalis ATCC 29212 incubated for 20 hrs by broth microdilution method; details: ATCC 29212, 20 h
[6] = Selectivity index, ratio of CC50 for human MRC5 cells to IC50 for NorA deleted Staphylococcus aureus; type: toxicity; details: read-out: Ratio CC50/IC50
Candida albicans [7] = assay: Antifungal activity against Candida albicans incubated for 16 hrs by broth microdilution method; type: functional
[8] = Cytotoxicity against human MRC5 cells incubated for 24 hrs by MTS assay; type: toxicity, cell-based
Outline: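 MRC-5 lung fibroblasts seeded 5000 per well; medium replaced with compound 16–192 μg mL−1 or matching 1:1 methanol:water vehicle; 24 h, then MTS 3–4 h; absorbance 490 nm; viability relative to untreated cells, normalized to vehicle; CC50 from two independent assays in duplicate, mean ± SD.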

[9] = Selectivity index, ratio of CC50 for human MRC5 cells to IC50 for Enterococcus faecalis ATCC 29212; type: toxicity; details: read-out: Ratio CC50/IC50
[10] = Selectivity index, ratio of CC50 for human MRC5 cells to IC50 for methicillin resistant Staphylococcus aureus; type: toxicity; details: read-out: Ratio CC50/IC50
Pseudomonas aeruginosa = assay: Antibacterial activity against MexAB-OprM deleted Pseudomonas aeruginosa incubated for 16 hrs by broth microdilution method; type: functional, organism-based; details: for IC50: 16 h; for MIC: time 16 hrs
[11] = Selectivity index, ratio of CC50 for human MRC5 cells to IC50 for Staphylococcus aureus; type: toxicity; details: read-out: Ratio CC50/IC50
Staphylococcus aureus [12] = assay: Antibacterial activity against wild type Staphylococcus aureus 8810 incubated for 16 hrs by broth microdilution method; type: functional, organism-based; details: for IC50: Staphylococcus aureus, 8810, 16 h; for MIC: Staphylococcus aureus, 8810, time 16 hrs
Outline: (§1)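 Cation-adjusted Mueller-Hinton broth microdilution. Overnight cultures from single colonies were diluted to OD600 0.004. Final compound range was 256–2 μg mL−1 in 1:1 methanol/water vehicle, with doxycycline and vehicle controls. Plates were incubated 16 h at 37 °C. OD600 was normalized to controls, and MIC was the lowest concentration inhibiting >90% growth. Two biological replicates in duplicate; reported as a range.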

[13] = Selectivity index, ratio of CC50 for human MRC5 cells to IC50 for MexAB-OprM deleted Pseudomonas aeruginosa; type: toxicity; details: read-out: Ratio CC50/IC50
Staphylococcus aureus [14] = assay: Antibacterial activity against methicillin resistant Staphylococcus aureus ATCC 43300 incubated for 16 hrs by broth microdilution method; type: functional, organism-based; details: for IC50: ATCC 43300, 16 h; for MIC: ATCC 43300, time 16 hrs; outline: as §1
Staphylococcus aureus [15] = assay: Antibacterial activity against NorA deleted Staphylococcus aureus incubated for 16 hrs by broth microdilution method; type: functional, organism-based; details: for IC50: 16 h; for MIC: time 16 hrs; outline: as §1
Staphylococcus aureus [16] = assay: Antibacterial activity against NorA deleted Staphylococcus aureus assessed as zone of inhibition incubated for 18 hrs by spot on lawn assay; type: functional, organism-based
Outline: (§2)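 Overnight LB cultures diluted to OD600 0.01 in 0.7% LB top agar, overlaid on 1.5% LB agar; 5 mg mL−1 aqueous compound spotted at 35, 25, 10 and 5 μg with 1:1 water/methanol vehicle spot; 37 °C, 18 h; inhibition zone diameter measured by ruler.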

Enterococcus [17] = assay: Antibacterial activity against vancomycin-resistant Enterococcus assessed as zone of inhibition incubated for 18 hrs by spot on lawn assay; type: functional, organism-based
Outline: (§3)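 Spot-on-lawn assay. Plates of 1.5% agar in LB were overlaid with 0.7% LB agar seeded with overnight culture at 0.01 OD600. Aqueous 5 mg mL−1 solutions were spotted at 35, 25, 10 and 5 μg, with a 1:1 water/methanol vehicle spot. After 18 h at 37 °C, inhibition zone diameters were measured with a ruler.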

Staphylococcus aureus [18] = assay: Antibacterial activity against methicillin resistant Staphylococcus aureus assessed as zone of inhibition incubated for 18 hrs by spot on lawn assay; type: functional, organism-based; outline: as §3
Candida albicans [19] = assay: Antifungal activity against Candida albicans assessed as zone of inhibition incubated for 18 hrs by spot on lawn assay; type: functional, organism-based; outline: as §2
Staphylococcus aureus [20] = assay: Antibacterial activity against Staphylococcus aureus assessed as zone of inhibition incubated for 18 hrs by spot on lawn assay; type: functional, organism-based; outline: as §2
Enterococcus faecalis [21] = assay: Antibacterial activity against Enterococcus faecalis ATCC 29212 assessed as zone of inhibition incubated for 18 hrs by spot on lawn assay; type: functional, organism-based; outline: as §2

Row | Structure (SMILES) | selectivity ratio [1] | IC50 (Enterococcus [2]) [µg/mL] | MIC (Enterococcus [2]) [µg/mL] | MIC (Saccharomyces cerevisiae) [µg/mL] | IC50 (Acinetobacter baumannii) [µg/mL] | MIC (Acinetobacter baumannii) [µg/mL] | selectivity ratio [3] | IC50 (Klebsiella pneumoniae) [µg/mL] | MIC (Klebsiella pneumoniae) [µg/mL] | selectivity ratio [4] | IC50 (Enterococcus faecalis [5]) [µg/mL] | MIC (Enterococcus faecalis [5]) [µg/mL] | selectivity ratio [6] | MIC (Candida albicans [7]) [µg/mL] | CC50 at 24 h [8] [µg/mL] | selectivity ratio [9] | selectivity ratio [10] | IC50 (Pseudomonas aeruginosa) [µg/mL] | MIC (Pseudomonas aeruginosa) [µg/mL] | selectivity ratio [11] | also measured
1 | CN(CC[C@H](N)CC(=O)N[C@H]1C=C[C@H](n2ccc(N)nc2=O)O[C@@H]1C(=O)OCc1ccccc1)C(=N)N | 0.3 | > 64 | 128 (≈ 250 µM) | 128 (≈ 250 µM) | 85.1 (≈ 166 µM) | > 128 | < 0.3 | 58.8 (≈ 115 µM) | > 128 | 0.2 | 14.6 (≈ 28.5 µM) | 16 (≈ 31.2 µM) | 0.4 | > 128 | 17.4 (≈ 33.9 µM) | 1.2 | 0.7 | 89.3 (≈ 174 µM) | > 128 | 0.5 | IC50 (Staphylococcus aureus [12]): 33 µg/mL (≈ 64.4 µM); MIC (Staphylococcus aureus [12]): 128 µg/mL (≈ 250 µM); selectivity ratio [13]: 0.2; IC50 (Staphylococcus aureus [14]): 23.3 µg/mL (≈ 45.5 µM); MIC (Staphylococcus aureus [14]): 32 µg/mL (≈ 62.4 µM); IC50 (Staphylococcus aureus [15]): 46.6 µg/mL (≈ 90.9 µM); MIC (Staphylococcus aureus [15]): 128 µg/mL (≈ 250 µM)
2 | CCCCOC(=O)[C@H]1O[C@@H](n2ccc(N)nc2=O)C=C[C@@H]1NC(=O)C[C@@H](N)CCN(C)C(=N)N | 0.3 | 130 (≈ 272 µM) | 256 (≈ 535 µM) | 64 (≈ 134 µM) | 61.5 (≈ 129 µM) | > 128 | 0.2 | 82.1 (≈ 172 µM) | > 128 | 0.3 | 16.1 (≈ 33.6 µM) | 32 (≈ 66.9 µM) | 0.6 | > 256 | 21.2 (≈ 44.3 µM) | 1.3 | 0.7 | 79.8 (≈ 167 µM) | > 128 | 0.9 | Activity (Staphylococcus aureus [16]): Active; Activity (Enterococcus [17]): Active; Activity (Staphylococcus aureus [18]): Active; IC50 (Staphylococcus aureus [12]): 23.9 µg/mL (≈ 49.9 µM); MIC (Staphylococcus aureus [12]): 64 µg/mL (≈ 134 µM); Activity (Candida albicans [19]): inactive; selectivity ratio [13]: 0.3; IC50 (Staphylococcus aureus [14]): 28.1 µg/mL (≈ 58.7 µM); MIC (Staphylococcus aureus [14]): 64 µg/mL (≈ 134 µM); Activity (Staphylococcus aureus [20]): Active; Activity (Enterococcus faecalis [21]): Active; IC50 (Staphylococcus aureus [15]): 34.6 µg/mL (≈ 72.3 µM); MIC (Staphylococcus aureus [15]): 64 µg/mL (≈ 134 µM)
3 | COC(=O)[C@H]1O[C@@H](n2ccc(N)nc2=O)C=C[C@@H]1NC(=O)C[C@@H](N)CCN(C)C(=N)N | 0.5 | 31 (≈ 71 µM) | 64 (≈ 147 µM) | 32 (≈ 73.3 µM) | 10.2 (≈ 23.4 µM) | 32 (≈ 73.3 µM) | 0.6 | 34.3 (≈ 78.6 µM) | 64 (≈ 147 µM) | 1.8 | 9.2 (≈ 21.1 µM) | 16 (≈ 36.7 µM) | 0.8 | > 256 | 18.3 (≈ 41.9 µM) | 2 | 1.7 | 35.1 (≈ 80.4 µM) | 128 (≈ 293 µM) | 1.6 | Activity (Staphylococcus aureus [16]): Active; Activity (Enterococcus [17]): Active; Activity (Staphylococcus aureus [18]): Active; IC50 (Staphylococcus aureus [12]): 11.4 µg/mL (≈ 26.1 µM); MIC (Staphylococcus aureus [12]): 32 µg/mL (≈ 73.3 µM); Activity (Candida albicans [19]): inactive; selectivity ratio [13]: 0.5; IC50 (Staphylococcus aureus [14]): 10.4 µg/mL (≈ 23.8 µM); MIC (Staphylococcus aureus [14]): 16 µg/mL (≈ 36.7 µM); Activity (Staphylococcus aureus [20]): Active; Activity (Enterococcus faecalis [21]): Active; IC50 (Staphylococcus aureus [15]): 21.5 µg/mL (≈ 49.3 µM); MIC (Staphylococcus aureus [15]): 32 µg/mL (≈ 73.3 µM)
4 | CN(CC[C@H](N)CC(=O)N[C@H]1C=C[C@H](n2ccc(N)nc2=O)O[C@@H]1C(=O)O)C(=N)N.Cl | 0.2 | > 256 | > 256 | 16 | 70.4 | 128 | < 0.1 | 74.8 | 128 | 0.2 | 52.5 | 128 | < 0.1 | 64 | 16.1 | 0.3 | 0.2 | 73 | 128 | 0.2 | IC50 (Staphylococcus aureus [12]): 77 µg/mL; MIC (Staphylococcus aureus [12]): 128 µg/mL; Activity (Candida albicans [19]): Active; selectivity ratio [13]: 0.2; IC50 (Staphylococcus aureus [14]): 79.7 µg/mL; MIC (Staphylococcus aureus [14]): 128 µg/mL; IC50 (Staphylococcus aureus [15]): > 256 µg/mL; MIC (Staphylococcus aureus [15]): > 256 µg/mL
